Results reported in ChEMBL document CHEMBL1152843, “Synthesis of new series of 5,6-dihydro-4H-1,2-oxazines via hetero Diels-Alder reaction and evaluation of antimicrobial activity” (2009).
≈ marks a conversion by molar mass, not a printed value.

These molecules were tested on Fusarium verticillioides (assay: Antifungal activity against Fusarium moniliforme at 20 ug after 48 hrs by cup diffusion method). Conditions: not given.
Type: functional
Method in brief: (§1)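 Cup diffusion on 9 cm plates seeded with 1 × 10⁶ cfu of fungi, with spores adjusted to at least 1 × 10⁶ cfu/ml in potato dextrose broth. Compound in DMF was placed in 5 mm agar cups and left 1 h to diffuse. Plates were incubated at 28 °C for 48 h and the inhibition zone read in mm. DMF was the negative control.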

| Molecule | inhibition zone (IZ) |
| --- | --- |
| NYSTATIN | 15.6 mm |

Same assay, conditions: read-out: IZ

| Molecule | zone of inhibition at 20 µg/disc |
| --- | --- |
| OCC1CCC(c2ccc3c(c2)CCC3)=NO1 (stereo not given) | 13.7 mm |
| COc1ccc(C2=NOC(Cc3ccc4c(c3)OCO4)CC2)cc1OC (stereo not given) | 11.2 mm |
| CCOC(=O)C1CCC(c2ccc(C)c(C)c2)=NO1 (stereo not given) | 16.7 mm |

These molecules were tested on Fusarium oxysporum (assay: Antifungal activity against Fusarium oxysporum at 20 ug after 48 hrs by cup diffusion method). Conditions: not given.
Type: functional
Method in brief: as §1

| Molecule | inhibition zone (IZ) |
| --- | --- |
| NYSTATIN | 16.6 mm |

Same assay, conditions: read-out: IZ

| Molecule | zone of inhibition at 20 µg/disc |
| --- | --- |
| OCC1CCC(c2ccc3c(c2)CCC3)=NO1 (stereo not given) | 18.8 mm |
| COc1ccc(C2=NOC(Cc3ccc4c(c3)OCO4)CC2)cc1OC (stereo not given) | 15.8 mm |
| CCOC(=O)C1CCC(c2ccc(C)c(C)c2)=NO1 (stereo not given) | 19.8 mm |

These molecules were tested on Aspergillus flavus (assay: Antifungal activity against Aspergillus flavus after 48 hrs by cup diffusion method). Conditions: not given.
Type: functional

| Molecule | MIC |
| --- | --- |
| NYSTATIN | 15 µg/mL |
| OCC1CCC(c2ccc3c(c2)CCC3)=NO1 (stereo not given) | 30 µg/mL (≈ 130 µM) |
| COc1ccc(C2=NOC(Cc3ccc4c(c3)OCO4)CC2)cc1OC (stereo not given) | 40 µg/mL (≈ 113 µM) |
| CCOC(=O)C1CCC(c2ccc(C)c(C)c2)=NO1 (stereo not given) | 15 µg/mL (≈ 57.4 µM) |

The molecules below were run on Aspergillus niger (assay: Antifungal activity against Aspergillus niger after 48 hrs by cup diffusion method). Conditions: not given.
Type: functional

| Molecule | MIC |
| --- | --- |
| NYSTATIN | 10 µg/mL |
| OCC1CCC(c2ccc3c(c2)CCC3)=NO1 (stereo not given) | 30 µg/mL (≈ 130 µM) |
| COc1ccc(C2=NOC(Cc3ccc4c(c3)OCO4)CC2)cc1OC (stereo not given) | 40 µg/mL (≈ 113 µM) |
| CCOC(=O)C1CCC(c2ccc(C)c(C)c2)=NO1 (stereo not given) | 20 µg/mL (≈ 76.5 µM) |

What follows are molecules tested on Fusarium verticillioides (assay: Antifungal activity against Fusarium moniliforme after 48 hrs by cup diffusion method). Conditions: not given.
Type: functional

| Molecule | MIC |
| --- | --- |
| NYSTATIN | 15 µg/mL |
| OCC1CCC(c2ccc3c(c2)CCC3)=NO1 (stereo not given) | 35 µg/mL (≈ 151 µM) |
| COc1ccc(C2=NOC(Cc3ccc4c(c3)OCO4)CC2)cc1OC (stereo not given) | 35 µg/mL (≈ 98.5 µM) |
| CCOC(=O)C1CCC(c2ccc(C)c(C)c2)=NO1 (stereo not given) | 25 µg/mL (≈ 95.7 µM) |

What follows are molecules tested on Fusarium oxysporum (assay: Antifungal activity against Fusarium oxysporum after 48 hrs by cup diffusion method). Conditions: not given.
Type: functional

| Molecule | MIC |
| --- | --- |
| NYSTATIN | 20 µg/mL |
| OCC1CCC(c2ccc3c(c2)CCC3)=NO1 (stereo not given) | 25 µg/mL (≈ 108 µM) |
| COc1ccc(C2=NOC(Cc3ccc4c(c3)OCO4)CC2)cc1OC (stereo not given) | 30 µg/mL (≈ 84.4 µM) |
| CCOC(=O)C1CCC(c2ccc(C)c(C)c2)=NO1 (stereo not given) | 15 µg/mL (≈ 57.4 µM) |

What follows are molecules tested on Klebsiella pneumoniae (assay: Antibacterial activity against Klebsiella pneumoniae […] at 20 ug after 24 hrs by cup diffusion method). Conditions: read-out: IZ.
Type: functional
Method in brief: (§2)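 Agar cup diffusion. Plates of sterile medium in 9 cm dishes were seeded with 1 × 10⁵ cfu of bacteria, with the suspension adjusted to at least 1 × 10⁵ cfu/ml in nutrient broth. Compound in DMF was placed in 5 mm cups and pre-diffused for 1 h. Plates were incubated at 37 °C for 24 h and the inhibition zone measured in mm. DMF served as negative control.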

| Molecule | zone of inhibition at 20 µg/disc |
| --- | --- |
| OCC1CCC(c2ccc3c(c2)CCC3)=NO1 (stereo not given) | 17.7 mm |
| COc1ccc(C2=NOC(Cc3ccc4c(c3)OCO4)CC2)cc1OC (stereo not given) | 17.5 mm |
| CCOC(=O)C1CCC(c2ccc(C)c(C)c2)=NO1 (stereo not given) | 16.7 mm |

The molecules below were run on Escherichia coli (assay: Antibacterial activity against Escherichia coli MTCC 443 at 20 ug after 24 hrs by cup diffusion method). Conditions: MTCC 443, 24 h, read-out: IZ.
Type: functional
Method in brief: as §2

| Molecule | zone of inhibition at 20 µg/disc |
| --- | --- |
| OCC1CCC(c2ccc3c(c2)CCC3)=NO1 (stereo not given) | 10.5 mm |
| COc1ccc(C2=NOC(Cc3ccc4c(c3)OCO4)CC2)cc1OC (stereo not given) | 8.12 mm |
| CCOC(=O)C1CCC(c2ccc(C)c(C)c2)=NO1 (stereo not given) | 13.5 mm |

Each molecule was assayed on Pseudomonas aeruginosa (assay: Antibacterial activity against Pseudomonas aeruginosa MTCC 1688 at 20 ug after 24 hrs by cup diffusion method). Conditions: MTCC 1688, 24 h, read-out: IZ.
Type: functional
Method in brief: as §2

| Molecule | zone of inhibition at 20 µg/disc |
| --- | --- |
| OCC1CCC(c2ccc3c(c2)CCC3)=NO1 (stereo not given) | 13.7 mm |
| COc1ccc(C2=NOC(Cc3ccc4c(c3)OCO4)CC2)cc1OC (stereo not given) | 14.1 mm |
| CCOC(=O)C1CCC(c2ccc(C)c(C)c2)=NO1 (stereo not given) | 12.8 mm |

What follows are molecules tested on Staphylococcus aureus (assay: Antibacterial activity against Staphylococcus aureus MTCC 737 at 20 ug after 24 hrs by cup diffusion method). Conditions: MTCC 737, 24 h, read-out: IZ.
Type: functional
Method in brief: as §2

| Molecule | zone of inhibition at 20 µg/disc |
| --- | --- |
| OCC1CCC(c2ccc3c(c2)CCC3)=NO1 (stereo not given) | 10.7 mm |
| COc1ccc(C2=NOC(Cc3ccc4c(c3)OCO4)CC2)cc1OC (stereo not given) | 16.5 mm |
| CCOC(=O)C1CCC(c2ccc(C)c(C)c2)=NO1 (stereo not given) | 17.8 mm |

What follows are molecules tested on Escherichia coli (assay: Antibacterial activity against Escherichia coli MTCC 443 after 24 hrs by cup diffusion method). Conditions: MTCC 443, 24 h.
Type: functional

| Molecule | MIC |
| --- | --- |
| OCC1CCC(c2ccc3c(c2)CCC3)=NO1 (stereo not given) | 35 µg/mL (≈ 151 µM) |
| COc1ccc(C2=NOC(Cc3ccc4c(c3)OCO4)CC2)cc1OC (stereo not given) | 25 µg/mL (≈ 70.3 µM) |
| CCOC(=O)C1CCC(c2ccc(C)c(C)c2)=NO1 (stereo not given) | 20 µg/mL (≈ 76.5 µM) |

Each molecule was assayed on Klebsiella pneumoniae (assay: Antibacterial activity against Klebsiella pneumoniae […] after 24 hrs by cup diffusion method). Conditions: not given.
Type: functional

| Molecule | MIC |
| --- | --- |
| OCC1CCC(c2ccc3c(c2)CCC3)=NO1 (stereo not given) | 25 µg/mL (≈ 108 µM) |
| COc1ccc(C2=NOC(Cc3ccc4c(c3)OCO4)CC2)cc1OC (stereo not given) | 15 µg/mL (≈ 42.2 µM) |
| CCOC(=O)C1CCC(c2ccc(C)c(C)c2)=NO1 (stereo not given) | 15 µg/mL (≈ 57.4 µM) |

These molecules were tested on Pseudomonas aeruginosa (assay: Antibacterial activity against Pseudomonas aeruginosa MTCC 1688 after 24 hrs by cup diffusion method). Conditions: MTCC 1688, 24 h.
Type: functional

| Molecule | MIC |
| --- | --- |
| OCC1CCC(c2ccc3c(c2)CCC3)=NO1 (stereo not given) | 20 µg/mL (≈ 86.5 µM) |
| COc1ccc(C2=NOC(Cc3ccc4c(c3)OCO4)CC2)cc1OC (stereo not given) | 20 µg/mL (≈ 56.3 µM) |
| CCOC(=O)C1CCC(c2ccc(C)c(C)c2)=NO1 (stereo not given) | 20 µg/mL (≈ 76.5 µM) |

Each molecule was assayed on Staphylococcus aureus (assay: Antibacterial activity against Staphylococcus aureus MTCC 737 after 24 hrs by cup diffusion method). Conditions: MTCC 737, 24 h.
Type: functional

| Molecule | MIC |
| --- | --- |
| OCC1CCC(c2ccc3c(c2)CCC3)=NO1 (stereo not given) | 20 µg/mL (≈ 86.5 µM) |
| COc1ccc(C2=NOC(Cc3ccc4c(c3)OCO4)CC2)cc1OC (stereo not given) | 10 µg/mL (≈ 28.1 µM) |
| CCOC(=O)C1CCC(c2ccc(C)c(C)c2)=NO1 (stereo not given) | 10 µg/mL (≈ 38.3 µM) |

The molecules below were run on Aspergillus flavus (assay: Antifungal activity against Aspergillus flavus at 20 ug after 48 hrs by cup diffusion method). Conditions: not given.
Type: functional
Method in brief: as §1

| Molecule | inhibition zone (IZ) |
| --- | --- |
| NYSTATIN | 13.2 mm |

Same assay, conditions: read-out: IZ

| Molecule | zone of inhibition at 20 µg/disc |
| --- | --- |
| OCC1CCC(c2ccc3c(c2)CCC3)=NO1 (stereo not given) | 9.83 mm |
| COc1ccc(C2=NOC(Cc3ccc4c(c3)OCO4)CC2)cc1OC (stereo not given) | 8.12 mm |
| CCOC(=O)C1CCC(c2ccc(C)c(C)c2)=NO1 (stereo not given) | 12.7 mm |

These molecules were tested on Aspergillus niger (assay: Antifungal activity against Aspergillus niger at 20 ug after 48 hrs by cup diffusion method). Conditions: read-out: IZ.
Type: functional
Method in brief: as §1

| Molecule | zone of inhibition at 20 µg/disc |
| --- | --- |
| OCC1CCC(c2ccc3c(c2)CCC3)=NO1 (stereo not given) | 7.66 mm |
| COc1ccc(C2=NOC(Cc3ccc4c(c3)OCO4)CC2)cc1OC (stereo not given) | 7.75 mm |
| CCOC(=O)C1CCC(c2ccc(C)c(C)c2)=NO1 (stereo not given) | 11.5 mm |
